# Legend:
# F508del-CFTR FRT cells = experiment: Transepithelial electrical conductance; assay type: cell-based; details: 24 hours, compared to VX-809 (1 μM)
# Outline: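 F508del-CFTR FRT cells on porous membranes were treated 24 h at 37°C, 5% CO2. Same saline both sides: 130 mM NaCl, 10 mM Na-Hepes pH 7.3, 10 mM glucose. TEER was read at baseline, after forskolin 20 μM + genistein 50 μM, then after PPQ102 30 μM, waiting 10 min per step. TEER values were converted to TEEC.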
# [1] = tested on: F508del/F508del bronchial epithelial cells; experiment: Short-circuit current recordings on primary CF bronchial epithelial cells; assay type: cell-based, human
# Outline: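 Primary bronchial epithelial cells came from lung-transplant bronchi and were differentiated on porous inserts, then kept 2–3 weeks under air-liquid culture. Correctors or DMSO were given in basolateral medium. Epithelia were mounted in a vertical diffusion chamber, bicarbonate saline (126 mM NaCl, 24 mM NaHCO3, 10 mM glucose) both sides, gassed 5% CO2:95% air, 37°C. Voltage was clamped and short-circuit current recorded. ENaC was blocked with amiloride (10 μM).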
structure (smiles),measurement,setting,value
CN(C(=O)c1cccc(-n2nc(C(F)(F)F)c3c2[C@@H](Oc2ccc(C(=O)O)cc2)CCC3)c1)c1ccc2c(c1)OC(F)(F)O2 [ARN23765],"correction of F508del-CFTR, ∆TEEC",F508del-CFTR FRT cells,high potency and efficacy
same,effective concentrations lower compared to VX-809 and VX-661,[1],more than 5000 times
same,time after removal of the compound at which correction can be observed,[1],up to 36 hours
same,improvement in potency (EC50) with respect to VX-809 / presently available corrector drugs,[1]; F508del/F508del bronchial epithelial cells,more than 5000 fold
same,EC50,"[1]; Homo sapiens, Epithelial cell",0.038 nM
same,extent of rescue after 72 hours of treatment,[1]; VX-809 1 μM or ARN23765 1 nM for 72 hours,comparable to that of epithelia treated with these correctors for only 24 hours
same,F508del-CFTR rescue after 120 hours of treatment,"[1]; VX-809 1 μM or ARN23765 1 nM for 120 hours, compared to 72 hours",still maintained
same,rescue of F508del-CFTR function,"[1]; short-circuit current, CF primary bronchial epithelial cells, 24 hours",decreased at 1 μM
